Here are results for 13 compounds from ChEMBL document CHEMBL1151446, “The PhoQ-activating potential of antimicrobial peptides contributes to antimicrobial efficacy and is predictive of the induction of bacterial resistance” (2007).

The test system of assay [1] is Salmonella enterica subsp. enterica. The experiment in a line: Antibacterial activity against bacterial sensory kinase PhoQ deficient Salmonella enterica serovar Typhimurium CS009 assessed as direct antimicrobial activity after 16 hrs by modified twofold broth microdilution method. The format is functional, Salmonella enterica subsp. enterica serovar Typhimurium. A digest of the protocol:
(§1)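 Broth microdilution MBC assay: 5 × 10^5 bacteria/ml in LB with a linear gradient of peptide concentrations. Peptide dilutions were made fresh in 0.2% BSA, 0.01% acetic acid and added after the inoculum. Plates were incubated at 37°C for 16 h, then spotted onto LB agar. MBC was the lowest concentration with no growth, averaged over at least three trials.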
(Dilution methods test growth across graded concentrations, often in twofold steps.)

For assay [2] the test system is unchanged. The experiment in a line: Antibacterial activity against bacterial sensory kinase PhoQ deficient Salmonella enterica serovar Typhimurium expressing PhoPQ operon after 16 hrs by modified twofold broth microdilution method. The format is functional, Salmonella enterica subsp. enterica serovar Typhimurium. A digest of the protocol:
as §1

Assay [3] shares this test system. Description: Antibacterial activity against bacterial sensory kinase PhoP deficient Salmonella enterica serovar Typhimurium CS053 after 16 hrs by modified twofold broth microdilution method. The settings on record: CS053, 16 h. In kind it is functional, Salmonella enterica subsp. enterica serovar Typhimurium. A digest of the protocol: as §1
The test system is the same in assay [4]. The experiment in a line: Antibacterial activity against wild type Salmonella enterica serovar Typhimurium ATCC 14028 after 16 hrs by modified twofold broth microdilution method. In kind it is functional, Salmonella enterica subsp. enterica serovar Typhimurium. The following applies: ATCC 14028, 16 h. In short, it runs like this:
as §1

The test system is the same in assay [5]. Description: Antibacterial activity against bacterial sensory kinase PhoQ deficient Salmonella enterica serovar Typhimurium CS009 after 16 hrs by modified twofold broth microdilution method. In kind it is functional, Salmonella enterica subsp. enterica serovar Typhimurium. The following applies: CS009, 16 h. In short, it runs like this:
as §1

Assay [6] has as its target T1, Virulence sensor histidine kinase PhoQ (Salmonella typhimurium (strain LT2 / SGSC1412 / ATCC 700720)) (UniProt P0DM80).
T1 sequence (whole entry): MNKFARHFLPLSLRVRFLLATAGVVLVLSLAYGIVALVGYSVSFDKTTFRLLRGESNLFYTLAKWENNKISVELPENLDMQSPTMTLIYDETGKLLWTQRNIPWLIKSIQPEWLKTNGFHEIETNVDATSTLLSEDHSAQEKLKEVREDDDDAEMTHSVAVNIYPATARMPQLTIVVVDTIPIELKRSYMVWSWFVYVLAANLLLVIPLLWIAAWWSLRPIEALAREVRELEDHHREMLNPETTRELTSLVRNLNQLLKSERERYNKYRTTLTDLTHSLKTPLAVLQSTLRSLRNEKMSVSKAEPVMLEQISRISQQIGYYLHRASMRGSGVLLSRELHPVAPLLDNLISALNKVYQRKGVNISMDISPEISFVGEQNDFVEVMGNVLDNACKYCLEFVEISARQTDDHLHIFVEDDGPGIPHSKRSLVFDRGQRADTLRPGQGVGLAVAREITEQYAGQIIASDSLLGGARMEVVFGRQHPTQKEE
The experiment in a line: Activation of PhoQ in Salmonella enterica serovar Typhimurium CS102 expressing PhoN fusion protein assessed as initiation of acid phosphatase reporter enzyme expression at 1 ug/ml in presence of 1 mM magnesium. The following applies: Salmonella enterica subsp. enterica serovar Typhimurium. A digest of the protocol:
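PhoPQ reporter strain CS102 (PhoQ-regulated acid phosphatase PhoN fusion) incubated in LB with peptide at 1 μg/ml plus 1 mM magnesium; acid phosphatase activity measured. Reference conditions were 50 μM MgCl2 (activating) and 5 mM MgCl2 (repressive). Mean of three replicate experiments.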

In assay [7] the test system is Salmonella enterica subsp. enterica. The experiment in a line: Antibacterial activity against bacterial sensory kinase PhoQ deficient Salmonella enterica serovar Typhimurium CS009 assessed as PhoQ-activating potential after 16 hrs by modified twofold broth microdilution method relative to wild type Salmonella enterica serovar Typhimurium ATCC 14028. The format is functional, Salmonella enterica subsp. enterica serovar Typhimurium. In short, it runs like this: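 PAP was calculated as MBC against wild-type ATCC 14028 minus MBC against PhoQ mutant CS009. Both MBCs came from the broth microdilution assay: 5 × 10^5 bacteria/ml in LB, 37°C for 16 h, spotting onto LB agar, no-growth endpoint, averaged over at least three trials.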

Assay [8] has the same test system. The experiment in a line: Antibacterial activity against wild type Salmonella enterica serovar Typhimurium ATCC 14028 by modified twofold broth microdilution method. In kind it is functional, Salmonella enterica subsp. enterica serovar Typhimurium.
The test system is the same in assay [9]. The experiment in a line: Antibacterial activity against bacterial sensory kinase PhoQ deficient Salmonella enterica serovar Typhimurium CS009 by modified twofold broth microdilution method. In kind it is functional, Salmonella enterica subsp. enterica serovar Typhimurium.
The test system is the same in assay [10]. The experiment in a line: Antibacterial activity against wild type Salmonella enterica serovar Typhimurium ATCC 14028 preincubated till 4 hrs at dosing schedule of 1 ug/ml at time zero, 1 ug/ml at 1st hr, 2 ug/ml at 2nd hr and final 4 ug/ml at 3rd hr assessed as increase in minimum bactericidal concentration measured after 16 hrs by modified twofold broth microdilution method in presence of 1 mM Mg2+ relative to naive unadapted bacteria. In kind it is functional, Salmonella enterica subsp. enterica serovar Typhimurium.

Assay [11] shares this test system. Description: Antibacterial activity against wild type Salmonella enterica serovar Typhimurium ATCC 14028 assessed as direct antimicrobial activity after 16 hrs by modified twofold broth microdilution method. In kind it is functional, organism-based.
The test system is the same in assay [12]. Description: Antibacterial activity against bacterial sensory kinase PhoP deficient Salmonella enterica serovar Typhimurium CS053 assessed as direct antimicrobial activity after 16 hrs by modified twofold broth microdilution method. In kind it is functional, organism-based. A digest of the protocol: as §1
Assay [13] has the same test system. Description: Antibacterial activity against wild type Salmonella enterica serovar Typhimurium ATCC 14028 preincubated till 4 hrs at dosing schedule of 1 ug/ml at time zero, 1 ug/ml at 1st hr, 2 ug/ml at 2nd hr and final 4 ug/ml at 3rd hr measured after 16 hrs by modified twofold broth microdilution method in presence of 1 mM Mg2+. In kind it is functional, organism-based.

One may read the MBC as the lowest tested concentration that kills the bacteria rather than only halting them. Lower therefore signals more potent killing. The term MIC denotes the lowest concentration that inhibits growth of the organism. High values mean weaker potency, low ones greater potency.

Converted amounts (≈) assume the structure as drawn. The source made the active and inactive calls. The rule behind the calls is not given here. Where a SMILES comes first, the peptide text is derived from it.

Consider `CC[C@H](C)[C@H](NC(=O)[C@H](CCCNC(=N)N)NC(=O)[C@H](Cc1c[nH]c2ccccc12)NC(=O)[C@H](CCCNC(=N)N)NC(=O)[C@@H](N)CCCNC(=N)N)C(=O)N[C@H](C(=O)N[C@H](C(=O)N[C@H](C(=O)N[C@@H](CCCNC(=N)N)C(=O)N[C@H](C(=O)N[C@@H](CCCNC(=N)N)C(=O)N[C@@H](CCCNC(=N)N)C(N)=O)C(C)C)[C@@H](C)CC)C(C)C)C(C)C` (H-RRWRIVVIRVRR-NH2), for which the Activity amounted to 5.7 µg/mL in assay [1] and 34.3 µg/mL in assay [7]. Further, the MBC in [2] stood at 19 µg/mL (≈ 11.4 µM); in [3], 6.4 µg/mL (≈ 3.85 µM); in assay [4] it was 10 µg/mL (≈ 6.01 µM); in [5], 5.7 µg/mL (≈ 3.43 µM). The result in [6] was inactive.

`COc1cc(Cc2cnc(N)nc2N)cc(OC)c1OC` [TRIMETHOPRIM]: the MIC in assay [8] and in assay [9] was 1 µg/mL (≈ 3.44 µM) throughout.

For `CC[C@H](C)[C@H](NC(=O)[C@H](CCCNC(=N)N)NC(=O)[C@H](C)NC(=O)[C@H](CC(C)C)NC(=O)[C@@H](N)CCCNC(=N)N)C(=O)N[C@H](C(=O)N[C@H](C(=O)N[C@H](C(=O)N[C@@H](CCCNC(=N)N)C(=O)N[C@H](C(=O)N[C@@H](C)C(=O)N[C@@H](CCCNC(=N)N)C(N)=O)C(C)C)[C@@H](C)CC)C(C)C)C(C)C` (H-RLARIVVIRVAR-NH2), the Activity in assay [1] was found to be 6.2 µg/mL. Also, the MBC was determined as 42.5 µg/mL (≈ 29.9 µM) in assay [2], 6.5 µg/mL (≈ 4.57 µM) in assay [3], 32.8 µg/mL (≈ 23.1 µM) in assay [4] and 6.2 µg/mL (≈ 4.36 µM) in [5]. Besides, the result in assay [6] was Active.

For `CC[C@H](C)[C@H](NC(=O)[C@H](CCCCN)NC(=O)[C@@H](NC(=O)[C@@H](NC(=O)[C@H](CCCNC(=N)N)NC(=O)[C@H](C)NC(=O)[C@H](CC(C)C)NC(=O)[C@@H](N)CCCNC(=N)N)[C@@H](C)CC)C(C)C)C(=O)N[C@@H](CCCNC(=N)N)C(=O)N[C@H](C(=O)N[C@@H](C)C(=O)N[C@@H](CCCNC(=N)N)C(N)=O)C(C)C` (H-RLARIVKIRVAR-NH2), the Activity in assay [1] came out at 13.1 µg/mL; in [7], 55.7 µg/mL. For the same compound, the MBC in assay [2] was 69 µg/mL (≈ 47.6 µM); in [3] it was 13.3 µg/mL (≈ 9.17 µM); in assay [4], 68.8 µg/mL (≈ 47.5 µM); in assay [5], 13.1 µg/mL (≈ 9.04 µM). Moreover, in [10], the “fold change (FC)” value is “<=10”. In addition, the result in assay [6] was Active.

For `CN(C)[C@@H]1C(O)=C(C(N)=O)C(=O)[C@@]2(O)C(O)=C3C(=O)c4c(O)cccc4[C@@](C)(O)[C@H]3C[C@@H]12` [TETRACYCLINE], the MIC in [8] and in assay [9] was 3 µg/mL (≈ 6.75 µM) in each case.

`CC(C)C[C@H](NC(=O)[C@H](CCCCN)NC(=O)[C@H](CCC(N)=O)NC(=O)[C@H](CC(N)=O)NC(=O)[C@H](CC(C)C)NC(=O)[C@H](CC(=O)O)NC(=O)[C@H](CCC(=O)O)NC(=O)[C@@H]1CCCN1C(=O)[C@@H](NC(=O)[C@H](C)NC(=O)CN)[C@@H](C)O)C(=O)N[C@@H](CO)C(N)=O` (H-GATPEDLNQKLS-NH2): the MBC in [2], in assay [3], in assay [4] and in [5] was greater than 500 µg/mL throughout.

In the case of `CC[C@H](C)[C@H](NC(=O)[C@H](CCCNC(=N)N)NC(=O)[C@H](C)NC(=O)[C@H](CC(C)C)NC(=O)[C@@H](N)CCCNC(=N)N)C(=O)N[C@H](C(=O)N[C@H](C(=O)N[C@H](C(=O)N[C@@H](CCCNC(=N)N)C(=O)N[C@H](C(=O)N[C@@H](C)C(=O)NCC(N)=O)C(C)C)[C@@H](C)CC)C(C)C)C(C)C` (H-RLARIVVIRVAG-NH2), the Activity in assay [1] was 8.6 µg/mL; in assay [7] it was 22.8 µg/mL. Also, the MBC in [2] turned out to be 34 µg/mL (≈ 25.7 µM); in [3], 10.1 µg/mL (≈ 7.64 µM); in assay [4], 31.4 µg/mL (≈ 23.8 µM); in assay [5], 8.6 µg/mL (≈ 6.51 µM). Further, in assay [6], the result was Active.

Consider `CC1(C)S[C@@H]2[C@H](NC(=O)[C@H](N)c3ccccc3)C(=O)N2[C@H]1C(=O)O` [AMPICILLIN], for which the MIC in [8] is 10 µg/mL (≈ 28.6 µM); in assay [9] it was 8 µg/mL (≈ 22.9 µM).

Consider `CC[C@H](C)[C@H](NC(=O)[C@H](CCCNC(=N)N)NC(=O)[C@H](C)NC(=O)[C@H](CC(C)C)NC(=O)[C@@H](N)CCCNC(=N)N)C(=O)N[C@H](C(=O)N1CCC[C@H]1C(=O)N[C@H](C(=O)N[C@@H](CCCNC(=N)N)C(=O)N[C@H](C(=O)N[C@@H](C)C(=O)N[C@@H](CCCNC(=N)N)C(N)=O)C(C)C)[C@@H](C)CC)C(C)C` (H-RLARIVPIRVAR-NH2), for which the Activity in assay [1] amounted to 46.7 µg/mL. Besides, the minimum bactericidal concentration (MBC) in [2] was greater than 500 µg/mL; in [3], 45.4 µg/mL (≈ 32 µM); in assay [4] it was greater than 500 µg/mL; in assay [5], 46.7 µg/mL (≈ 32.9 µM). Further, the outcome in assay [11] and in [12] was inactive. Moreover, the result in assay [6] was Active.

Regarding `CC[C@H](C)[C@H](NC(=O)[C@H](CCCNC(=N)N)NC(=O)[C@H](CCCNC(=N)N)NC(=O)[C@H](CC(C)C)NC(=O)[C@@H](N)CCCNC(=N)N)C(=O)N[C@H](C(=O)N[C@H](C(=O)N[C@H](C(=O)N[C@@H](CCCNC(=N)N)C(=O)N[C@H](C(=O)N[C@@H](C)C(=O)N[C@@H](CCCNC(=N)N)C(N)=O)C(C)C)[C@@H](C)CC)C(C)C)C(C)C` (H-RLRRIVVIRVAR-NH2), the Activity in [1] amounted to 4.2 µg/mL; in [7], 7.3 µg/mL. Besides, the MBC worked out at 30 µg/mL (≈ 19.9 µM) in assay [2], 3.8 µg/mL (≈ 2.52 µM) in assay [3], 11.5 µg/mL (≈ 7.64 µM) in assay [4] and 4.2 µg/mL (≈ 2.79 µM) in assay [5]. The outcome in [13] was Active. Besides, the result in assay [6] was inactive.

Take `CCn1cc(C(=O)O)c(=O)c2ccc(C)nc21` [NALIDIXIC ACID]: the MIC in assay [8] and in assay [9] was 3 µg/mL (≈ 12.9 µM) throughout.

As for GENTAMICIN, the MIC in assay [8] and in assay [9] was 16 µg/mL each time.

`CC1(C)S[C@@H]2[C@H](NC(=O)C(C(=O)O)c3ccccc3)C(=O)N2[C@H]1C(=O)O` (stereo not given in full) [CARBENICILLIN]: the MIC in assay [8] is 10 µg/mL (≈ 26.4 µM); in [9], 8 µg/mL (≈ 21.1 µM).
